In article PMC7548052 (Molecular Diversity, 2020):
Structures can show the parent of a compound that is named as a salt.

Experiments:
Format in all cases: cell-based
MCF-7 = assay: Anticancer screening, MTT assay, 72 h; conditions: Homo sapiens, MCF7, 72 h
Method in brief: (§1)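 Monolayer cultures were kept at 37 °C, 5% CO2 and plated on day 0 at 3 × 10^4 cells/mL (HCT 116, H460) or 5 × 10^4 cells/mL (MCF-7). Test agents were added in ten-fold dilutions (10−8 to 10−4 M) and incubated 72 h. Growth was read by MTT at 570 nm. GI50 is the concentration giving 50% inhibition. Two independent experiments were run, points at least in triplicate.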

LN-229 = assay: Anticancer screening, MTS cell proliferation assay, 72 h; conditions: Homo sapiens
Method in brief: (§2)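 Human solid-tumour lines were grown as monolayers in supplier-recommended media at 37 °C, 5% CO2. LN-229 was seeded at 375 and Capan-1 at 250 cells/well and incubated overnight. Cells were then exposed for 72 h to seven concentrations (100 to 6.4 × 10−3 µM). MTS reagent was added and absorbance read at 490 nm. Two independent experiments were run, each point at least in triplicate.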

K-562 = assay: Anticancer screening, MTS cell proliferation assay, 72 h; conditions: Homo sapiens
Method in brief: (§3)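 HL-60, K-562, Z-138 and DND-41 suspension cells were seeded at 2500–6000 cells/well directly into wells already containing test compound at seven concentrations (100 to 6.4 × 10−3 µM). After 72 h, MTS reagent was added and absorbance read at 490 nm. GI50 is the concentration giving 50% growth inhibition. Two independent experiments were run, each point at least in triplicate.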

H460 = assay: Anticancer screening, MTT assay, 72 h; conditions: Homo sapiens
Method in brief: as §1

DND-41 = assay: Anticancer screening, MTS cell proliferation assay, 72 h; conditions: Homo sapiens
Method in brief: as §3

Capan-1 = assay: Anticancer screening, MTS cell proliferation assay, 72 h; conditions: Homo sapiens
Method in brief: as §2

HL-60 = assay: Anticancer screening, MTS cell proliferation assay, 72 h; conditions: Homo sapiens
Method in brief: as §3

Z-138 = assay: as above; conditions: Homo sapiens
Method in brief: as §3

HCT 116 = assay: Anticancer screening, MTT assay, 72 h; conditions: Homo sapiens
Method in brief: as §1

SMILES | GI50 (MCF-7) [µM] | GI50 (LN-229; LN-229, 72 h) [µM] | GI50 (K-562; K562, 72 h) [µM] | GI50 (H460; NCI-H460, 72 h) [µM] | GI50 (DND-41; DND41, 72 h) [µM] | GI50 (Capan-1; CAPAN-1, 72 h) [µM] | GI50 (HL-60; HL-60, 72 h) [µM] | GI50 (Z-138; Z-138, 72 h) [µM] | GI50 (HCT 116; HCT-116, 72 h) [µM] | GI50 (LN-229; LN-229) [µM] | GI50 (K-562; K562) [µM] | GI50 (H460; NCI-H460) [µM] | GI50 (DND-41; DND41) [µM] | GI50 (Capan-1; CAPAN-1) [µM] | GI50 (HL-60; HL-60) [µM] | GI50 (Z-138; Z-138) [µM] | GI50 (HCT 116; HCT-116) [µM]
C=C(CC(=O)OC)C(=O)NCCc1c[nH]c2ccc(OC)cc12 [Compound 10, Methyl 3-{[2-(5-methoxy-1H-indol-3-yl)ethyl]carbamoyl}but-3-enoate] | 2 ± 1.2 | 6.5 ± 1.2 | 16.5 ± 1 | 11 ± 1 | 18.9 ± 4.2 | 2.4 ± 0.9 | 4.9 ± 0.8 | 2.6 ± 0.3 | 3 ± 1 |  |  |  |  |  |  |  | 
C=C(CC(=O)OC)C(=O)NCCCC(C)Nc1cc(OC)cc2cccnc12 (stereo not shown) [Compound 11, Methyl 3-({4-[(6-methoxyquinolin-8-yl)amino]pentyl}carbamoyl)but-3-enoate] | 4 ± 1 | 4.3 ± 2.2 | 28.1 ± 7.1 | 4 ± 0.5 | 18.1 ± 1.1 | 5.4 ± 3.3 | 11.1 ± 0.6 | 11 ± 0.2 | 2.5 ± 0.07 |  |  |  |  |  |  |  | 
C=C(CC(=O)OC)C(=O)NCCCCNc1ccnc2cc(Cl)ccc12 [Compound 12, Methyl 3-({4-[(7-chloroquinolin-4-yl)amino]butyl}carbamoyl)but-3-enoate] | 0.8 ± 0.3 | 1.1 ± 0.1 | 8.1 ± 0.4 | 2 ± 0.9 | 3.1 ± 0.1 | 1.3 ± 0.4 | 1.9 | 1.9 ± 0.1 | 2 ± 0.05 |  |  |  |  |  |  |  | 
C=C(CC(=O)OC)C(=O)NCCCCNc1cc(C(F)(F)F)nc2c(C(F)(F)F)cccc12 [Compound 13, Methyl 3-[(4-{[2,8-bis(trifluoromethyl)quinolin-4-yl]amino}butyl)carbamoyl]but-3-enoate] | 1.4 ± 0.1 | 10.8 ± 2.5 | 46.9 ± 0.7 | 3.5 ± 1.3 | 36.7 ± 10 | 32.2 ± 2.7 | 10.3 ± 1.5 | 12.2 ± 0.1 | 2 ± 0.8 |  |  |  |  |  |  |  | 
COc1ccc2[nH]c(CCNC(=O)C=C(C)C(=O)NCCc3c[nH]c4ccc(OC)cc34)cc2c1 [Compound 14, N′-[2-(5-methoxy-1H-indol-2-yl)ethyl]-N-[2-(5-methoxy-1H-indol-3-yl)ethyl]-2-methylbut-2-enediamide] | 11 ± 0.3 |  |  | 23 ± 1 |  |  |  |  | 13 ± 0.2 |  |  |  |  |  |  |  | 
CC(=CC(=O)NCCCCNc1cc(C(F)(F)F)nc2c(C(F)(F)F)cccc12)C(=O)NCCCCNc1cc(C(F)(F)F)nc2c(C(F)(F)F)cccc12 [Compound 15, N,N′-bis(4-{[2,8-bis(trifluoromethyl)quinolin-4-yl]amino}butyl)-2-methylbut-2-enediamide] | 0.7 ± 0.2 | 2.4 ± 0.8 | 8.6 ± 0.3 | 3 ± 1 | 7.9 ± 4.4 | 2.3 ± 0.3 | 2.6 ± 0.2 | 6.9 ± 1.3 | 2.4 ± 0.4 |  |  |  |  |  |  |  | 
CC(=O)O[C@@]12CO[C@@H]1C[C@H](O)[C@@]1(C)C(=O)[C@H](O)C3=C(C)[C@@H](OC(=O)[C@H](O)[C@@H](NC(=O)OC(C)(C)C)c4ccccc4)C[C@@](O)([C@@H](OC(=O)c4ccccc4)[C@H]21)C3(C)C [DTX, docetaxel, reference compound] |  |  |  |  |  |  |  |  |  | 0.0035 ± 0.0012 | 0.0096 ± 0.0033 | 0.0058 ± 0.0038 | 0.002 ± 0.0012 | 0.0045 ± 0.002 | 0.0104 ± 0.0024 | 0.0014 ± 0.0009 | 0.0045 ± 0.0044
OC(c1cc(C(F)(F)F)nc2c(C(F)(F)F)cccc12)C1CCCCN1 (stereo not shown) [MQ, mefloquine hydrochloride, reference compound] | 1.3 ± 0.2 | 0.1 ± 0.1 | 9.4 ± 0.3 | 1.5 ± 0.1 | 3.2 ± 0.2 | 2 ± 0.1 | 5.9 ± 3.2 | 12.6 ± 0.1 | 2 ± 0.1 |  |  |  |  |  |  |  | 
COc1cc(NC(C)CCCN)c2ncccc2c1 (stereo not shown) [PQ, primaquine diphosphate, reference compound] | 7 ± 1.5 | 9.9 ± 0.4 | 43.3 ± 0.1 | 17 ± 3 | 14 ± 1 | 9 ± 3.2 | 7 ± 0.5 | 10.2 ± 0.5 | 17 ± 1 |  |  |  |  |  |  |  | 
CN[C@@H]1C[C@H]2O[C@@](C)([C@@H]1OC)n1c3ccccc3c3c4c(c5c6ccccc6n2c5c31)C(=O)NC4 [STS, staurosporine, reference compound] |  |  |  |  |  |  |  |  |  | 0.0634 ± 0.0223 | 0.0337 ± 0.0036 | 0.048 ± 0.0023 | 0.0161 ± 0.0105 | 0.0323 ± 0.0032 | 0.0312 ± 0.0123 | 0.0261 ± 0.0139 | 0.023 ± 0.0114
